Four compounds from ChEMBL document CHEMBL1122058, “Agents for the treatment of brain injury. 1. (Aryloxy)alkanoic acids” (J Med Chem, 1982) can be followed below.

The species entered for one data set is Homo sapiens. The data set can be described thus: Relative salidiuretic efficacy was scored in human; moderate. The following applies: Urine. It counts as functional, organism-based.
For data set [1], the species on record is Felis catus. The data set can be described thus: (§1) Evaluated for Potassium ion content of Cerebrocortical slices in cat with out additions. Type of data set: functional. The procedure, abridged:
(§2)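 Cat cerebral cortex slices (~150 mg, 0.5 mm) incubated aerobically 60 min at 37 °C in K+-rich (27 mM) Hepes-buffered saline-glucose with test compound as Na salt. HCO3- (NaHCO3 or TEAB) added from sidearm at 20 min to 10 mM final; HCO3- flasks gassed with 2.5% CO2/97.5% O2. Swelling by reweighing; Na+/K+ by flame photometry, Cl- by amperometric titration. Units: per g initial fresh weight; means ± SE, Student's t test.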

Data set [2] is filed under the species Felis catus. The data set can be described thus: Evaluated for Sodium ion content of Cerebrocortical slices in cat with addition of Triethylammonium Bicarbonate (TEAB). It counts as functional. In outline:
as §2

For data set [3], the species on record is Canis familiaris. The data set can be described thus: Relative salidiuretic efficacy was scored in dog; moderate. Type of data set: functional, organism-based. The following applies: Canis lupus familiaris; Urine.
For data set [4], the species on record is Rattus norvegicus. Description: Relative salidiuretic efficacy was scored in Rat; moderate. It counts as functional, organism-based. The following applies: Urine.
A short description of data set [5]: Distribution coefficient (D %) between octanol and buffer of pH 7.4. Type of data set: physicochemical. The following applies: octanol/water.
The species named for data set [6] is Felis catus. The data set can be described thus: Evaluated for Potassium ion content of Cerebrocortical slices in cat with addition of Triethylammonium Bicarbonate (TEAB). Type of data set: functional. The procedure, abridged: as §2
The species entered for data set [7] is Felis catus. The data set can be described thus: Evaluated for Sodium ion content of Cerebrocortical slices in cat with out additions. Type of data set: functional. In outline:
as §2

The species entered for data set [8] is Felis catus. The data set can be described thus: In vitro inhibition of tissue swelling of Cerebrocortical slices from cat with addition of Triethylammonium Bicarbonate (TEAB). It counts as functional. In outline:
as §2

The species named for data set [9] is Felis catus. The data set is described as §1. It counts as functional. In outline:
as §2
This is another data set of the same source.

For data set [10], the species on record is Felis catus. The data set can be described thus: In vitro inhibition of tissue swelling of Cerebrocortical slices from cat with addition of Sodium Bicarbonate (NaHCO3). Type of data set: functional. In outline:
as §2

The species entered for data set [11] is Felis catus. Description: In vitro inhibition of tissue swelling of Cerebrocortical slices from cat with out additions. Type of data set: functional. The procedure, abridged:
as §2

The species entered for data set [12] is Felis catus. The data set can be described thus: In vitro inhibition of tissue swelling of Cerebrocortical slices from cat with out additions.
The species entered for data set [13] is Felis catus. The data set can be described thus: Evaluated for Sodium ion content of Cerebrocortical slices in cat with out additions.
For data set [14], the species on record is Felis catus. Description: Evaluated for Potassium ion content of Cerebrocortical slices in cat with addition of Sodium Bicarbonate (NaHCO3). It counts as functional. In outline:
as §2

The species entered for data set [15] is Pan troglodytes. The data set can be described thus: Relative salidiuretic efficacy was scored in chimpanzee; moderate. The following applies: Urine. Type of data set: functional, organism-based.
Data set [16] in a line: Dissociation constant (pKa) (determined in 30% EtOH). It counts as physicochemical.
A short description of data set [17]: Compound was tested for bicarbonate stimulated swelling of Cerebrocortical slices from cat with addition of Triethylammonium Bicarbonate (TEAB) (in vitro). Type of data set: functional. The procedure, abridged: as §2
The species entered for data set [18] is Felis catus. The data set can be described thus: (§3) Evaluated for chloride ion content of Cerebrocortical slices in cat with out additions. Type of data set: functional. In outline: as §2
For data set [19], the species on record is Felis catus. Description: Evaluated for chloride ion content of Cerebrocortical slices in cat with addition of Sodium Bicarbonate (NaHCO3). Type of data set: functional. In outline:
as §2

For data set [20], the system named is Felis catus. Description: Mortality of animals recorded as the number of animals dead out of the total animals (42) taken for the study at dose 1 mg/kg. Type of data set: functional. In outline: (§4)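 Adult conditioned cats (2.5–4 kg) under iv methohexital (13.25 mg/kg, plus 2.75 mg/kg if needed) received machine-induced acceleration/deceleration head injury. Forty min later they were paralysed with gallamine and ventilated with 6% O2/94% N2 for 60 min (arterial pO2 23 ± 1 torr). Drug was given iv 20 min post-injury, before hypoxemia. Mortality was scored as dead/total, chi-square tested.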

Data set [21] is filed under the species Felis catus. The data set is described as §3. It counts as functional. In outline:
as §2
This is another data set of the same source.

Data set [22] is filed under the species Felis catus. Description: Evaluated for chloride ion content of Cerebrocortical slices in cat with addition of Triethylammonium Bicarbonate (TEAB). It counts as functional. The procedure, abridged: as §2
The species named for data set [23] is Felis catus. Description: Evaluated for Sodium ion content of Cerebrocortical slices in cat with addition of Sodium Bicarbonate (NaHCO3). Type of data set: functional. The procedure, abridged: as §2
The species named for data set [24] is Felis catus. Description: In vitro inhibition of HCO3- stimulated swelling in cat cerebrocortical tissue slice. It counts as functional. The following applies: read-out: I 50. In outline:
as §2

Data set [25] is described as follows: Compound was tested for bicarbonate stimulated swelling of Cerebrocortical slices from cat with addition of Sodium Bicarbonate (NaHCO3) (in vitro). The procedure, abridged:
as §2

For data set [26], the species on record is Felis catus. The data set can be described thus: Evaluated for Sodium ion content of Cerebrocortical slices in cat with addition of Sodium Bicarbonate (NaHCO3) at a compound concentration of 1 X 10E-5 M.. It counts as functional. The procedure, abridged: as §2
Data set [27] is described as follows: Evaluated for chloride ion content of Cerebrocortical slices in cat with addition of Sodium Bicarbonate (NaHCO3) at a compound concentration of 1 X 10E-5 M.. Type of data set: functional, Felis catus. In outline: as §2
Data set [28] is filed under the species Pan troglodytes. The data set can be described thus: Relative salidiuretic efficacy was scored in chimpanzee; marked. It counts as functional, organism-based. The following applies: Urine.
For data set [29], the species on record is Felis catus. The data set can be described thus: Evaluated for Potassium ion content of Cerebrocortical slices in cat with addition of Sodium Bicarbonate (NaHCO3) at a compound concentration of 1 X 10E-7 M.. Type of data set: functional. In outline:
as §2

The species named for data set [30] is Felis catus. Description: In vitro inhibition of tissue swelling of Cerebrocortical slices from cat with addition of Sodium Bicarbonate (NaHCO3) at a compound concentration of 1 X 10E-7 M. It counts as functional. The procedure, abridged:
as §2

Data set [31] is filed under the species Felis catus. Description: Evaluated for Potassium ion content of Cerebrocortical slices in cat with addition of Triethylammonium Bicarbonate (TEAB) at a compound concentration of 1 X 10E-5 M. It counts as functional. In outline:
as §2

The species entered for data set [32] is Felis catus. The data set can be described thus: Evaluated for chloride ion content of Cerebrocortical slices in cat with addition of Triethylammonium Bicarbonate (TEAB) at a compound concentration of 1 X 10E-5 M. Type of data set: functional. The procedure, abridged:
as §2

A short description of data set [33]: Evaluated for Potassium ion content of Cerebrocortical slices in cat with addition of Sodium Bicarbonate (NaHCO3) at a compound concentration of 1 X 10E-5 M. It counts as functional, Felis catus. In outline:
as §2

Data set [34] can be described thus: Evaluated for Sodium ion content of Cerebrocortical slices in cat with addition of Triethylammonium Bicarbonate (TEAB) at a compound concentration of 1 X 10E-5 M. Type of data set: functional, Felis catus. In outline: as §2
The species named for data set [35] is Felis catus. Description: In vitro inhibition of tissue swelling of Cerebrocortical slices from cat with addition of Sodium Bicarbonate (NaHCO3) at a compound concentration of 1 X 10E-5 M.. Type of data set: functional. In outline: as §2
The nature of data set [36]: In vitro inhibition of tissue swelling of Cerebrocortical slices from cat with addition of Triethylammonium Bicarbonate (TEAB) at a compound concentration of 1 X 10E-5 M. It counts as functional, Felis catus. In outline:
as §2

The species named for data set [37] is Rattus norvegicus. The data set can be described thus: Relative salidiuretic efficacy was scored in Rat; marked. Type of data set: functional, organism-based. The following applies: Urine.
Data set [38] has as its system Felis catus. Description: Mortality of animals recorded as the number of animals dead out of the total animals (16) taken for the study at dose 1 mg/kg given q.i.d. Type of data set: functional.
Data set [39] concerns Felis catus. Description: Mortality of animals recorded as the number of animals dead out of the total animals (16) taken for the study at dose 5 mg/kg. Type of data set: functional. In outline:
as §4

Data set [40] is filed under the species Pan troglodytes. Description: Relative salidiuretic efficacy was scored in chimpanzee; Marginal. Type of data set: functional, organism-based. The following applies: Urine.
The species named for data set [41] is Canis familiaris. Description: Relative salidiuretic efficacy was scored in dog; Marginal. Type of data set: functional, organism-based. The following applies: Canis lupus familiaris; Urine.
Data set [42] is filed under the species Rattus norvegicus. The data set can be described thus: Relative salidiuretic efficacy was scored in Rat; Marginal. It counts as functional, organism-based. The following applies: Urine.

The source made the active and inactive calls. The calls are words filed in the database; no cut-off is given here.

One may read the pKa as the pH at which an ionisable group is half protonated. Higher therefore signals a group that holds its proton tightly. As to `CC1(C2CCCC2)Cc2cc(OCC(=O)O)c(Cl)c(Cl)c2C1=O` (racemic), the Relative salidiuretic activity result in the data set filed under Homo sapiens, in the data set listed under Canis familiaris [3], in the data set filed under Rattus norvegicus [4] and in the data set filed under Pan troglodytes [15] was “marked” each time. Moreover, the Activity came to 94.4 µM/g in the data set listed under Felis catus [1]; 118.8 µM/g in the data set listed under Felis catus [2]; 91.4 µM/g in the data set listed under Felis catus [6]; 101.6 µM/g in the data set listed under Felis catus [7]; 93.5 µM/g in the data set filed under Felis catus [9]; 100.4 µM/g in the data set listed under Felis catus [13]. Moreover, the Activity is 97.1 µM/g in the data set listed under Felis catus [14]; 100 in data set [17]; 89.9 µM/g in the data set listed under Felis catus [18]; 98.2 µM/g in the data set listed under Felis catus [19]; 90.2 µM/g in the data set listed under Felis catus [21]; 104.8 µM/g in the data set listed under Felis catus [22]. The Activity came out at 116.3 µM/g in the data set listed under Felis catus [23] and 100 in data set [25]. The compound further showed a Distribution in data set [5] of 90%. Also, the Tissue swelling was 293 µL/g in the data set listed under Felis catus [8], 268 µL/g in the data set listed under Felis catus [10], 179 µL/g in the data set listed under Felis catus [11] and 170 µL/g in the data set listed under Felis catus [12]. The pKa in [16] worked out at 3.9. Further, in the data set on Felis catus [20], the Mortality was determined as 11. Further, the IC50 in the data set filed under Felis catus [24] was 0.2 µM.

Regarding `C[C@]1(C2CCCC2)Cc2cc(OCC(=O)O)c(Cl)c(Cl)c2C1=O`, the Activity stood at 101.8 µM/g in the data set filed under Felis catus [26]; 89 µM/g in data set [27]; 98.4 µM/g in the data set listed under Felis catus [29]; 95.9 µM/g in the data set filed under Felis catus [31]; 84.1 µM/g in the data set listed under Felis catus [32]; 92.4 µM/g in [33]. Moreover, in data set [34], the Activity came out at 100.9 µM/g. The Relative salidiuretic activity result in the data set listed under Canis familiaris [3], in the data set filed under Pan troglodytes [28] and in the data set listed under Rattus norvegicus [37] was “marked” each time. In [5], this compound showed a Distribution of 90%. In addition, the Tissue swelling in the data set listed under Felis catus [30] amounted to 232 µL/g; in the data set filed under Felis catus [35], 157 µL/g; in data set [36], 156 µM/g. In data set [16], this compound showed a pKa of 3.9. For the same compound, the IC50 in the data set listed under Felis catus [24] worked out at 0.1 µM.

Regarding `CC(=O)Nc1nnc(S(N)(=O)=O)s1` [ACETAZOLAMIDE], the Mortality in the data set on Felis catus [38] is 8. In data set [5], the Distribution amounted to 22%. In the data set listed under Felis catus [24], the IC50 is 2000 µM.

In the case of `CC1(C2CCCC2)Cc2cc(OCCCC(=O)O)c(Cl)c(Cl)c2C1=O` (racemic), the Distribution in data set [5] is 99%. Also, the Mortality with Felis catus [39] was determined as 4. The Relative salidiuretic activity result in the data set listed under Pan troglodytes [40], in the data set listed under Canis familiaris [41] and in the data set filed under Rattus norvegicus [42] was “inactive” in each case. In data set [16], this compound yielded a pKa of 5.7. Moreover, in the data set filed under Felis catus [24], the IC50 turned out to be 0.02 µM.
